Assay results collected from several papers.
Effect on: cell growth or viability

CCOC(=O)c1nn(-c2cccc(Cl)c2)/c(=N/N=C(\C)c2ccc(NC(=O)c3ccccc3)cc2)s1
viability (HepG2; MTT; 2.5 µM): 2.82%

CC(=NNC(=O)c1ccncc1)c1ccc(Nc2nnc(-c3ccc(Cl)cc3)c3ccccc23)cc1
viability (HepG2; MTT; 1.25 µM; 24 h): 5.31%

CC(=O)c1nn(-c2ccc(C)cc2)/c(=N/N=C(\C)c2ccc(NC(=O)c3ccccc3)cc2)s1
viability (HepG2; MTT; 78 nM): 73.6%

CC(C)(C)c1cnc(CSc2cnc(NC(=O)C3CCN(C(=O)CCCSc4cccc5c4C(=O)N(C4CCC(=O)NC4=O)C5=O)CC3)s2)o1 (stereo not shown)
viability (HH; CCK-8; 1 µM): 8.16%

CC(=O)Nc1ccc(/C(C)=N/N=c2\sc(C(C)=O)nn2-c2ccc(C)cc2)cc1
viability (HepG2; MTT; 0.625 µM): 99.8%

CC(C)(C)c1cnc(CSc2cnc(NC(=O)C3CCN(CCCCSc4cccc5c4C(=O)N(C4CCC(=O)NC4=O)C5=O)CC3)s2)o1 (stereo not shown)
viability (HH; CCK-8; 0.2 µM): 1.85%

S=C(Nc1ccccc1)Nc1ccc(Oc2nnc(-c3ccc(Cl)cc3)c3ccccc23)cc1
viability (HepG2; MTT; 2.5 µM; 24 h): 18%

CC(C)(C)c1cnc(CSc2cnc(NC(=O)C3CCN(CCCCCCCCSc4cccc5c4C(=O)N(C4CCC(=O)NC4=O)C5=O)CC3)s2)o1 (stereo not shown)
viability (HH; CCK-8; 1 nM): 99.5%

O=C(C=Cc1ccccc1)Nc1ccc(Oc2nnc(-c3ccc(Cl)cc3)c3ccccc23)cc1
viability (HepG2; MTT; 10 µM; 24 h): 2.63%

CC(C)(C)c1cnc(CSc2cnc(NC(=O)C3CCN(C(=O)COCCOCCSc4cccc5c4C(=O)N(C4CCC(=O)NC4=O)C5=O)CC3)s2)o1 (stereo not shown)
viability (HH; CCK-8; 0.2 µM): 94.2%

CC(=NNC(=O)COc1ccc2c(C)c(Cc3ccccc3)c(=O)oc2c1C)c1ccc(Br)cc1
viability (HepG2; MTT; 0.4 µg/mL): 58%

O=C(Nc1ccc(Oc2nnc(-c3ccc(Cl)cc3)c3ccccc23)cc1)c1cccc([N+](=O)[O-])c1
viability (HepG2; MTT; 10 µM; 24 h): 6.17%

CCOC(=O)c1nn(-c2cccc(Cl)c2)/c(=N/N=C(\C)c2ccc(NC(=O)c3ccc(Cl)cc3)cc2)s1
viability (HepG2; MTT; 0.312 µM): 3.13%

CC(=NNC(=S)Nc1ccccc1)c1ccc(Nc2nnc(-c3ccc(Cl)cc3)c3ccccc23)cc1
viability (HepG2; MTT; 0.625 µM; 24 h): 79.5%

CC(=O)c1nn(-c2ccccc2Cl)/c(=N/N=C(\C)c2ccc(NC(=O)c3ccccc3)cc2)s1
viability (HepG2; MTT; 0.312 µM): 6.13%

CC(C)(C)c1cnc(CSc2cnc(NC(=O)C3CCN(CCCCCSc4cccc5c4CN(C4CCC(=O)NC4=O)C5=O)CC3)s2)o1 (stereo not shown)
viability (HH; CCK-8; 50 nM): 97.6%
